ChEMBL document CHEMBL4513216, “Probing the Open Global Health Chemical Diversity Library for Multistage-Active Starting Points for Next-Generation Antimalarials” (ACS Infect Dis, 2020)

Assay: Toxicity liver stage against HepG2, at 10uM
Assay type: cell-based
Parameters: test concentration 10 uM, cell line HepG2-A16-CD81EGFP
Settings: human, HepG2-A16-CD81EGFP cells; read-out: INHIBITION
How it was run: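 Uninfected HepG2-A16-CD81EGFP cells, 3 × 10^3 per well, 1536-well, plated on prespotted compound at 10 μM final, parasite-free screening media added to match infected plates; puromycin 10 μM positive, DMSO 0.5% negative; run in parallel with 48 h PbLuc assay at 37 °C, 5% CO2; viability by CellTiter-Glo luminescence, normalized to controls.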

O=C(C1CCOCC1)N1C[C@@H](F)[C@@H](OCc2nc3cc(F)ccc3[nH]2)C1
cytotoxicity at 10 µM: -9.9%

O=C(NC[C@H]1OC[C@@H](NCc2ccccn2)[C@@H]1O)c1ccc(F)cc1
cytotoxicity at 10 µM: -2.65%

CO[C@@H]1CN(C)S(=O)(=O)[C@@]12CCN(Cc1ccccc1)C2
cytotoxicity at 10 µM: 3.02%

COCCOC(=O)N1CCN2C[C@@H](CO)[C@H](c3ccccc3)[C@H]2C1
cytotoxicity at 10 µM: 3.44%

COC(=O)CCC(=O)N(Cc1ccc2cc[nH]c2c1)C1CC1
cytotoxicity at 10 µM: -3.4%

CCOc1ccc(NC(=O)Nc2cnc(N3CCOCC3)nc2)cc1
cytotoxicity at 10 µM: -11.4%

O=C1COc2ccc(Cl)cc2CN1CC1CC1
cytotoxicity at 10 µM: -9.2%

CCN1CC2(CCCCN2C(=O)c2ccsc2)CC1=O (stereo unspecified)
cytotoxicity at 10 µM: 5.97%

CCNC(=O)c1cc(OC)c2cc(F)cc(C)c2n1
cytotoxicity at 10 µM: -3.42%

O=S(=O)(C1CC1)N1CCC2(COCc3cnc(N4CCOCC4)nc32)C1 (stereo unspecified)
cytotoxicity at 10 µM: -5.44%

CCS(=O)(=O)N1CCCC(n2nnn(-c3ccccc3)c2=O)C1 (stereo unspecified)
cytotoxicity at 10 µM: 2.65%

CS(=O)(=O)c1cncnc1C1CCCN(C(=O)Nc2ccccc2F)C1 (stereo unspecified)
cytotoxicity at 10 µM: -0.675%

Cc1nonc1CN(C)Cc1cnn(-c2ccc(Cl)cc2)c1
cytotoxicity at 10 µM: -16.3%

Cc1cccc(CC2CCCN(C(=O)Cc3csc(C)n3)C2)n1 (stereo unspecified)
cytotoxicity at 10 µM: -26.5%

Cc1cc(C)nc(C2CCN(C(=O)c3cnco3)C2)n1 (stereo unspecified)
cytotoxicity at 10 µM: -4.22%

CCc1cc(C(F)(F)F)c2c(C3CCCN(C(=O)COC)C3)noc2n1 (stereo unspecified)
cytotoxicity at 10 µM: -17.6%

Cc1noc(CCNC(=O)c2ccc(Br)c(S(=O)(=O)N(C)C)c2)n1
cytotoxicity at 10 µM: 6.45%

COc1cccc(F)c1C(C)NC(=O)NCc1cnc(C)s1 (stereo unspecified)
cytotoxicity at 10 µM: -4.94%

Cc1noc(C(C)C)c1C(=O)NCC1CCN(c2ccccc2)C1 (stereo unspecified)
cytotoxicity at 10 µM: -11.8%

c1cc(CNCc2cccc3c2OCCO3)cc(Cn2cncn2)c1
cytotoxicity at 10 µM: -1.54%

CC(C)(C)C(=O)NCCCc1nc2ccccc2[nH]1
cytotoxicity at 10 µM: 5.68%

CCc1nc(CCNc2ncccc2C#N)sc1C
cytotoxicity at 10 µM: 15.4%

CC(CNC(=O)c1cccc(C#N)c1)N1CCc2ccccc21 (stereo unspecified)
cytotoxicity at 10 µM: -16.3%

CC1CCN(CCNC(=O)C2CCN(C(=O)C3CC3)CC2)CC1
cytotoxicity at 10 µM: 6.86%

CN(C)C(=O)Cn1cc(C(=O)NCCc2cccc(Cl)c2Cl)nn1
cytotoxicity at 10 µM: -1.42%

CCc1nnc2n1CCN(C(=O)c1ccc3c(c1)nnn3C)C2
cytotoxicity at 10 µM: -4.68%

CCOc1ccccc1NC(=O)N(CCO)Cc1ccsc1
cytotoxicity at 10 µM: 0.633%

N#Cc1cccc(NC(=O)N2CCCC(N3CCCC3=O)C2)c1 (stereo unspecified)
cytotoxicity at 10 µM: 7.92%

CC(C)NC(=O)NCCCOC1CCOCC1
cytotoxicity at 10 µM: -17%

CN(CCS(=O)(=O)c1cc(Cl)ccc1Cl)CC(=O)Nc1ccc(F)cc1
cytotoxicity at 10 µM: 8.9%

Cc1noc(CCCC(=O)Nc2ncccc2Br)n1
cytotoxicity at 10 µM: -15.7%

CC(=O)c1cccc(OCCCC(=O)N(C)CCc2ccncc2)c1
cytotoxicity at 10 µM: -11.7%

Cc1nc(C)n(CC2CCCCN2CCS(C)(=O)=O)n1 (stereo unspecified)
cytotoxicity at 10 µM: -10.9%

NS(=O)(=O)CCNC(=O)C1(c2ccc(Br)cc2)CC1
cytotoxicity at 10 µM: -4.69%

O=C(C1CCOC1)N1C[C@@H]2CCN(C(=O)c3cscn3)[C@@H]2C1 (stereo partly specified)
cytotoxicity at 10 µM: -2.85%

Cc1nc(CN2C[C@@H]3CN(C(=O)CC(F)(F)F)C[C@@H]3C2=O)cs1
cytotoxicity at 10 µM: -73.5%

CN(Cc1ccc(-n2ccnc2)cc1)Cc1ncc[nH]1
cytotoxicity at 10 µM: 3.69%

CO[C@H]1COC[C@@H]1NC(=O)C1(Oc2ccc(Cl)cc2)CCNCC1
cytotoxicity at 10 µM: -1.91%

CC(C)Cc1noc(CN(C)c2cc(N(C)C)ncn2)n1
cytotoxicity at 10 µM: -0.75%

Cc1ccc(C(=O)N2CCC3(CCC(=O)N(CC(C)O)C3)CC2)c(O)c1 (stereo unspecified)
cytotoxicity at 10 µM: 11%

CCn1nc(C)c(CCNC(=O)C2CCCN(C(N)=O)C2)c1C (stereo unspecified)
cytotoxicity at 10 µM: -11.2%

CCC(CO)N(Cc1ccc(F)cc1)Cc1c(C)nn(C)c1Cl (stereo unspecified)
cytotoxicity at 10 µM: 8.64%

CC(NC1CCCC1)c1ccccc1-n1cccn1 (stereo unspecified)
cytotoxicity at 10 µM: 7.5%

COc1cccc(N2CCN(C(=O)C(OC)c3ccccc3)CC2=O)c1 (stereo unspecified)
cytotoxicity at 10 µM: -0.693%

CC(C)Cc1cc(C(=O)NCC(O)CN2CCCCCC2)on1 (stereo unspecified)
cytotoxicity at 10 µM: -1.53%

Cc1nc(C)c(C)c(NCCSCc2[nH]cnc2C)n1
cytotoxicity at 10 µM: 2.3%

CN1CCN(C[C@@H]2CN(C(=O)NCC3CCCCC3)C[C@@H]2CO)CC1
cytotoxicity at 10 µM: -9.18%

CCCSCC(=O)N1C[C@@H](NC(C)=O)[C@H](c2ccc(OC)cc2)C1
cytotoxicity at 10 µM: 7.41%

CC(C)N(Cc1nccn1C)C(=O)c1cnc(O)cn1
cytotoxicity at 10 µM: -1.82%

Cc1ccc(OC2(C(=O)NC(C)Cc3ccsc3)CCNCC2)cc1 (stereo unspecified)
cytotoxicity at 10 µM: -15.4%

Cc1cc(C)c2nc(CN3CCC(CN)C3)cc(O)c2c1 (stereo unspecified)
cytotoxicity at 10 µM: -14.8%

Cc1ccc(C(=O)O)cc1-c1cccc(C(C)N(C)C)c1 (stereo unspecified)
cytotoxicity at 10 µM: -3.17%

CCC(=O)N1CCCC1c1nccnc1Nc1nc(C)cc(C)n1 (stereo unspecified)
cytotoxicity at 10 µM: 3.99%

O=C(Cc1c(F)cccc1Cl)N1CCC(Nc2cccnn2)CC1
cytotoxicity at 10 µM: -4.92%

CN(C)c1cc(C(=O)N2CCCCC2CNS(C)(=O)=O)ccn1 (stereo unspecified)
cytotoxicity at 10 µM: -16%

Cc1nc(C)n(CC2CCCN(CCC(=O)NC3CCCC3)C2)n1 (stereo unspecified)
cytotoxicity at 10 µM: -6.73%

O=C(CN(Cc1ccco1)C1CC1)N1CCCCCC1
cytotoxicity at 10 µM: -3.26%

COc1cc2ccccc2cc1C(=O)N1CCCC(c2nncn2C)C1 (stereo unspecified)
cytotoxicity at 10 µM: -6.9%

Cn1cnnc1C1CCCN(C(=O)c2cc3ccccc3[nH]2)C1 (stereo unspecified)
cytotoxicity at 10 µM: -7.88%

Cn1ccc(CN2CCCC2c2ccc3c(c2)OCCCO3)cc1=O (stereo unspecified)
cytotoxicity at 10 µM: -4.2%

Cc1csc(N2CCCN(C(=O)C3(C#N)CCCCC3)CC2)n1
cytotoxicity at 10 µM: -2.45%

CCc1nc(C2CCCN2C(=O)c2ccc3c(c2)nc(C)n3C)no1 (stereo unspecified)
cytotoxicity at 10 µM: 3.54%

COc1ccc(CN2CCCC2Cn2nc(C)nc2C)cc1F (stereo unspecified)
cytotoxicity at 10 µM: 2.89%

CC(CNCc1ccc2c(c1)n(C)c(=O)n2C)Oc1ccccn1 (stereo unspecified)
cytotoxicity at 10 µM: 6.27%

COCCN1CCn2c(CN(C)C(C)C)cnc2C1
cytotoxicity at 10 µM: -2.92%

CCN1CCn2c(C)cnc2C12CCN(C(=O)c1cscn1)CC2
cytotoxicity at 10 µM: 6.59%

COCCN1C[C@@H](C)[C@@]2(COCCN(C(=O)c3ccncc3)C2)C1
cytotoxicity at 10 µM: 5.71%

CO[C@@H]1CC[C@H]2[C@H]1OCCN2Cc1ccc(F)c(F)c1
cytotoxicity at 10 µM: 4.33%

c1cncc(CO[C@H]2CC[C@H]3[C@@H]2OCCN3C2CCOCC2)c1
cytotoxicity at 10 µM: -14.4%

O=C1CCCN1Cc1nnc2n1CCN(Cc1ccco1)CC2
cytotoxicity at 10 µM: 3.39%

O=C(NCc1ccccn1)[C@@H]1COC[C@H]2CN(c3ncccn3)C[C@H]21
cytotoxicity at 10 µM: 7.31%

CN1CCN([C@@H]2CCN(C3CCOCC3)[C@H]2Cc2cnn(C)c2)CC1
cytotoxicity at 10 µM: 5.07%

COc1ccc(CN2CCC3(CC2)CCN(CC(=O)N(C)C)C3=O)cc1
cytotoxicity at 10 µM: -0.449%

COc1cccc(-c2c[nH]c(C3CCCN3)n2)c1 (stereo unspecified)
cytotoxicity at 10 µM: -4.91%

CN1CCN(Cc2cccnc2)C2(CCN(c3ncc(F)cn3)C2)C1=O (stereo unspecified)
cytotoxicity at 10 µM: -6.49%

COC[C@H]1CCC[C@]12CN(CCc1ccccc1)CCO2
cytotoxicity at 10 µM: 4.34%

CCOCC1CN(c2ccncn2)Cc2cnn(CC3CC3)c21 (stereo unspecified)
cytotoxicity at 10 µM: 6.38%

CC(=O)N1C[C@@H]2CN(Cc3cccnc3)CCO[C@@H]2C1
cytotoxicity at 10 µM: -0.271%

Cc1ccc(N2CCCC3(COCCN(c4nccs4)C3)C2)nn1 (stereo unspecified)
cytotoxicity at 10 µM: -1.05%

O=C1NC2(CCN(C(=O)c3ccccc3)CC2)CC1c1cccnc1 (stereo unspecified)
cytotoxicity at 10 µM: -10.9%

COCC(=O)NCC1CCC(c2nnc(-c3cccnc3)o2)CC1 (stereo unspecified)
cytotoxicity at 10 µM: -2.74%
